Read-outs that look alike come from different tables or passages of the source.
Experiments:
[1] = blood-to-lumen jejunal 51Cr-EDTA clearance; assay type: in vivo; conditions: hypotonic perfusate (100 mOsm) with lidocaine, rat SPIP, test vs control period
Summary of the method: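 Male Wistar Han rats (299–395 g) anaesthetised with inactin (180 mg/kg i.p., 5% w/v), body temperature held at 37.5 ± 0.5 °C, arterial pressure monitored. The proximal jejunal segment (about 10 cm) was single-pass perfused at 0.2 mL/min at 37 °C. A 30-min PBS stabilisation reached steady plasma 51Cr-EDTA. Then came 60 min of isotonic pH 7.4 control buffer holding both peptides, followed by 75 min of hypotonic (100 mOsm) perfusate with lidocaine 1 mg/mL. Clearance was computed as blood-to-lumen 51Cr-EDTA transport per 100 g wet jejunal tissue, expressed as the ratio of mean test-period (60 min) to mean control-period (45 min) values. n = 6 rats.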

[2] = ref 22 (enalaprilat), ref 23 (hexarelin); cited from earlier work
[3] = cited from earlier work; for basal permeability: recent rat SPIP study with transcellular PEs; for effect of transcellular PEs on jejunal permeability: sodium dodecyl sulfate (SDS) and caprate, rat SPIP in vivo
[4] = n-octanol-water coefficient; ref 22 (enalaprilat), ref 23 (hexarelin); cited from earlier work
[5] = dissociation constant; cited from earlier work
[6] = compatibility/stability of study drugs in perfusion solution; assay type: physicochemical; conditions: solution pH 6.5, 37 °C; for concentration in perfusion solution, after: after 4 h; for concentration in perfusion solution, before: before 4 h
[7] = Pefabloc SC at 0.3 mg/mL, in rat; cited from earlier work
[8] = rat single-pass intestinal perfusion; assay type: in vivo; conditions: with EDTA at 1 mg/mL or the two hypotonic (100 mOsm) perfusion solutions with or without lidocaine; rat SPIP, n = 6
[9] = cited from earlier work

Molecule | HBA (hydrogen bond acceptor) [2] | HBD (hydrogen bond donor) [2] | basal permeability [3] | effect of transcellular PEs on jejunal permeability [3] | LogP [4] | concentration in perfusion solution, after [6] [µM] | concentration in perfusion solution, before [6] [µM] | other results
O=C([O-])CN(CCN(CC(=O)[O-])CC(=O)[O-])CC(=O)[O-].[51Cr+3] [51Cr-EDTA, ^51chromium-labeled EDTA] | – | – | – | – | – | – | – | increase in CLCr-EDTA (permeability) [1]: 15 fold
C[C@H](N[C@@H](CCc1ccccc1)C(=O)O)C(=O)N1CCC[C@H]1C(=O)O [Enalaprilat] | 6 | 3 | 0.013 ± 0.009 × 10^−4 cm/s | substantially increased | −0.13 | 84.8 | 83.9 | pKa (footnote a, Acid) [5]: 7.84; pKa (footnote b, Base) [5]: 3.17
Cl.NCCc1ccc(S(=O)(=O)F)cc1 [Pefabloc SC] | – | – | – | – | – | – | – | inhibition of the intestinal degradation of hexarelin [7]: completely inhibits
Hexarelin | 9 | 11 | 0.0019 ± 0.0013 × 10^−4 cm/s | unaffected | 0.73 | 33.9 | 29.9 | PSA (polar surface area) [2]: 300; Peff ratio (baseline vs. test) [8]: no increase
desmopressin | – | – | – | – | – | – | – | bioavailability of the given oral dose [9]: 0.1%
semaglutide | – | – | – | – | – | – | – | terminal half-life in plasma [9]: ~1 week; bioavailability of the given oral dose ([9]; with SNAC): 0.4%–1.0

Source: PMC8245904 (Acta Pharmaceutica Sinica. B, 2021)
